# IDE act – human IDE activators in live cells, primary screen, fluorescence polarization, HEK cells, FAbeta-B substrate | activation, % at 5.96 µM | AID 493087, 2011 | 340,000 compounds, 0.073% hits | FAbeta-B cleavage; 0% vehicle, 100% cell-free pure enzyme wells;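 active = activation above the mean of all tested compounds plus 3 SD, set per screening campaign, cut at about 17% in these data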
# Target sequence (P14735 whole entry, looked up): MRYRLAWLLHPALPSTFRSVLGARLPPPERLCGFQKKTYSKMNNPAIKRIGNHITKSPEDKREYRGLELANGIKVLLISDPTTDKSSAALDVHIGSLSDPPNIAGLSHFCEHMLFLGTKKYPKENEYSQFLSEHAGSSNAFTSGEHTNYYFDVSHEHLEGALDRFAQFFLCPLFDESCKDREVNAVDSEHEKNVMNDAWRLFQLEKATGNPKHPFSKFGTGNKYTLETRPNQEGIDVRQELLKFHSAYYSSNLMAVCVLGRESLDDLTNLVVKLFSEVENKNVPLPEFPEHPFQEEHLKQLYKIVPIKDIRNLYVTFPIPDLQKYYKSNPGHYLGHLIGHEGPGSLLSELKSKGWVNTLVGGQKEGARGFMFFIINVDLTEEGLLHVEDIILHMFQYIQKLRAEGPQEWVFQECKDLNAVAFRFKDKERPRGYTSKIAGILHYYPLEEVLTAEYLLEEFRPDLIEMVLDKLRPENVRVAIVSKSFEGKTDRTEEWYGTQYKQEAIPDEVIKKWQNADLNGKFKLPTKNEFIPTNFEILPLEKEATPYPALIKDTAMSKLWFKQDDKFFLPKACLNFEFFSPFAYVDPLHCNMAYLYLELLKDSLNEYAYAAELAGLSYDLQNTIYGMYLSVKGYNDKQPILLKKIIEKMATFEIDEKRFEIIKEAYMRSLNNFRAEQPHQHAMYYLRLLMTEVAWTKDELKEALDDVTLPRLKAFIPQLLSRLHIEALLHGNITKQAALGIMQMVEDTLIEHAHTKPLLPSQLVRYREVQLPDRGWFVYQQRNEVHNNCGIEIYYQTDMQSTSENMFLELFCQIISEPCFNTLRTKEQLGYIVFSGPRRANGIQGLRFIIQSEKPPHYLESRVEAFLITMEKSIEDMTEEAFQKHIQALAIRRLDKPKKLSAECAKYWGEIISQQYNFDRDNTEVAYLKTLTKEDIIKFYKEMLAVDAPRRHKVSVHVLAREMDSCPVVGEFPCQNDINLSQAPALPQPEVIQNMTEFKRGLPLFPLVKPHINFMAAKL
# IDE cell inh – human IDE inhibitors in live cells, primary screen, fluorescence polarization, HEK cells, FAbetaB substrate | FAbetaB cleavage | inhibition, % at 5.59 µM | 320,000 compounds, 0.41% hits;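 active = percent inhibition above the average of all tested compounds plus 3 SD, set per screening campaign, cut at about 16% in these data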;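 also: IDE supplied by intact live HEK cells; FP after avidin binding of uncleaved biotin substrate so inhibition keeps polarization high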
# HDAC3 inh – HDAC3 deacetylase inhibitors, primary screen, biochemical, fluorescence, cell-free homogeneous. recombinant HDAC3, fluorogenic peptide/trypsin coupled. inhibition, % at 8.3 µM. 320,000 compounds, 0.15% hits. Histone deacetylase 3 (Homo sapiens), O15379. AID 2718, 2010; in the data active = inhibition above about 26%, passing the limit was not always enough
# Efflux pump inh – inhibitors of Candida efflux pumps in yeast, primary screen, S. cerevisiae, Nile Red, multiplex; S. cerevisiae Candida pump triplex; inhibition, % at 10 µM; 330,000 compounds, 0.44% hits; AID 485275, 2010;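 active = plate passing quality check with inhibition over a set limit, or well fluorescence over plate mean plus 4 SD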;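 also: Nile Red retained in pooled yeast measured as flow cytometry median fluorescence; higher means more Nile Red kept so more efflux inhibition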
# CR mimetic SO – reduction of superoxide in aged yeast, primary screen, HTS; superoxide response (% of plate mean), % at 10 µM; 330,000 compounds, 0.18% hits; AID 2690, 2010; S. cerevisiae aged cells, superoxide DHE fluorescence; active compounds read low;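 active = superoxide response under a set limit, about three screen SD below normal, cut at about 65% in these data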;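 also: yeast aged for seven days with compound at 30 °C before DHE staining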
# TbMetRS inhib – T. brucei MetRS inhibitors, primary screen, biochemical, luminescence. methionyl-tRNA synthetase (Trypanosoma brucei brucei). purified T. brucei MetRS, ATP depletion, Kinase-Glo luminescence. inhibition, % at 11.9 µM. 360,000 compounds, 0.4% hits;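 active = inhibition above a per-plate cutoff of the control wells' mean inhibition plus 3 SD, cut at about 5.5% in these data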
#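 assay system = parasite MetRS enzyme | timing = 15 min preincubation, 2 h reaction, all 25 °C | evaluation = percent inhibition relative to median high and low control wells | medium = HEPES buffer containing pyrophosphatase, BSA, spermine, DTT | compound = single dose, 11.9 µM final nominal, 0.9% final DMSO | detection = Kinase-Glo luminescence, ATP depletion format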
# IDE inh confirm – human IDE inhibitors in live cells, confirmation, fluorescence polarization, HEK cells, FAbetaB substrate | 1,200 compounds, 51% hits | inhibition, % at 5.59 µM | FAbetaB cleavage | AID 435028, 2010 | shares compounds with IDE cell inh;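 active = mean inhibition across triplicate wells above the cutoff set by the earlier primary insulin-degrading enzyme screen, cut at about 16% in these data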
# HEK cytotox – cytotoxicity in HEK cells, cytotoxicity control for IDE inhibitor project, cell-based, luminescence | shares compounds with IDE cell inh | HEK293 cytotoxicity, ATP luminescence | inhibition, % at 5.59 µM | 1,200 compounds, 28% hits | AID 449730, 2010; in the data active = inhibition above about 22%
# A number is an active result; . = inactive; / = not tested or not shown. An excerpt weighted towards active compounds, which were near 1.4% of everything screened.
SMILES,IDE act,IDE cell inh,HDAC3 inh,Efflux pump inh,CR mimetic SO,TbMetRS inhib,IDE inh confirm,HEK cytotox
Cc1ccc(-c2nc3ccccc3nc2-c2ccccc2)cc1,.,.,.,.,.,.,/,/
O=C(NCCCN1CCOCC1)C(=O)N/N=C/c1ccccc1,.,.,.,.,.,.,/,/
CCOc1ccc(C(=O)NCC(=O)OCc2csc(-c3ccccc3)n2)cc1,.,.,.,.,.,.,/,/
N#CCSc1ccc2nc(-c3ccccc3)cn2n1,.,.,.,.,.,.,/,/
Cc1cccc(OCC(=O)NCC(=O)N/N=C/c2cc(Br)ccc2OCc2ccccc2)c1,.,32,.,.,.,.,.,.
CSc1nc(Cl)cc(N(CCO)CCO)n1,.,.,.,.,.,.,/,/
CCCN1CCC2(CC1)C(C#N)=C(N)Oc1c2sc2nc(C)cc(C)c12,.,22.8,.,.,.,.,.,.
C=CCC1=C/C(=C\c2c(N)n3nc(CC(=O)N4CCCC4)sc3nc2=O)C=C(OC)C1=O,.,26.0,.,.,.,.,25.9,.
CCOC(=O)CN(c1ccccc1C)S(=O)(=O)c1ccc(Cl)cc1,.,.,.,.,.,.,/,/
COc1ccc(/C=C/C(=O)Nc2cc(C(F)(F)F)ccc2Cl)cc1OC,.,.,.,.,.,.,/,/
COc1ccccc1CNC(=O)COC(=O)c1cc(=O)[nH]c2ccccc12,.,.,.,.,.,.,/,/
Cc1nnsc1C(=O)N/N=C/c1ccc2ccccc2c1O,.,90,.,.,.,.,114,113
Fc1ccc(-c2ccnc(=S)[nH]2)cc1,.,39.6,.,.,.,.,.,.
COc1ccc(C2CC(c3cccs3)=NN2c2ccc(C=O)cc2)cc1 (stereo unspecified),/,30,.,.,.,/,19,.
Cc1cccc(N2CCN(C(=O)Cn3sc4nc(C)cc(C)c4c3=O)CC2C)c1 (stereo unspecified),.,41,.,.,.,.,.,76
O=C(CSc1nnc(-c2ccc(Br)cc2)o1)N1CCN(C(=O)c2ccco2)CC1,.,17.4,.,.,.,.,.,.
Cc1sc2ncnc(SCC(=O)N3CCN(C(=O)c4ccco4)CC3)c2c1C,.,34.5,/,.,.,.,.,.
CCCCCCCCCC(=O)N1c2ccccc2NC(=O)C1CC(=O)Nc1ccc(C(=O)O)cc1 (stereo unspecified),.,.,.,.,.,.,/,/
O=C(N/N=C\c1c(O)ccc2ccccc12)c1ccc(Cn2cccn2)o1,.,42,.,.,.,.,63,68
COc1ccc(OC)c(/C=C2\SC(=S)N(NS(=O)(=O)c3ccccc3)C2=O)c1,.,.,.,.,.,.,/,/
CN1C(=O)[C@H]2[C@@H](c3ccc(C(F)(F)F)cc3)N[C@]3(CCCN(Cc4cccn4C)C3=O)[C@H]2C1=O,/,/,/,/,/,.,/,/
Oc1ccc(N2CCN(Cc3c(-c4ccccc4)nc4ccccn34)CC2)cc1,.,.,.,.,.,.,/,/
CC(C)CC1=NN2C(=N)/C(=C\c3coc4ccccc4c3=O)C(=O)N=C2S1,.,/,/,/,/,.,/,/
CCOc1ccc(NC(=O)Cn2sc3nc(C)cc(C)c3c2=O)cc1,.,40,.,.,.,.,.,79
Cn1c(/C(C#N)=C/c2ccc(-c3ccc(S(N)(=O)=O)cc3)o2)nc2ccccc21,.,26.1,.,.,.,.,47.1,46.0
SMILES,IDE act,IDE cell inh,HDAC3 inh,Efflux pump inh,CR mimetic SO,TbMetRS inhib,IDE inh confirm,HEK cytotox
CC(=O)N/N=C/c1cc(C(C)(C)C)cc(/C=N/NC(C)=O)c1O,/,48,.,.,.,.,29,.
O=[N+]([O-])c1ccc(N2CCN(c3ccccc3)CC2)nc1,.,.,.,.,.,.,/,/
Cc1ccccc1/C=N/Nc1nc2ccccc2[nH]1,.,.,.,.,.,.,/,/
Cn1c(SCC(=O)Nc2ccc3cn[nH]c3c2)nnc1-c1cccs1,.,.,.,.,.,.,/,/
COc1ccccc1-c1ccc(/C=C2\C=CC(=O)O2)o1,/,29,.,.,.,.,39,.
COc1ccc(N2C(=O)CC(NCCNc3ccc([N+](=O)[O-])cn3)C2=O)cc1 (stereo unspecified),.,.,.,.,.,.,/,/
Cc1cc([N+](=O)[O-])cc(C)c1OCC(=O)N/N=C/c1ccc(OC(=O)c2ccccc2)cc1,.,19.6,.,.,.,.,.,.
NC(N)=NC(N)=Nc1cccc2ccccc12,.,17,.,.,.,.,.,.
C=CC(=O)Nc1cccc(Oc2ccnc3[nH]ccc23)c1,.,/,/,/,/,.,/,/
C=CCNc1nc(N2CCOCC2)c(C#N)c2c1CN(C)CC2,.,16,.,.,.,.,.,.
CCn1c(C)cc2c(c1=O)C(c1ccccc1)C(C(=O)OC)=C(N)O2 (stereo unspecified),.,.,.,.,.,.,/,/
C(=N\NC1=Nc2cccc3cccc1c23)/c1cccnc1,.,23,.,.,.,.,.,.
N#C/C(=C\c1ccc(-c2ccccc2C(=O)O)o1)c1nc2ccccc2[nH]1,.,31.5,.,.,.,.,53.4,.
CCOC1=C/C(=C/c2c(N)n3nc(CC(=O)N4CCCCC4)sc3nc2=O)C=CC1=O,.,20.6,.,.,.,.,25.9,.
Cc1cc(C)c2c(=O)n(CC(=O)NCCCN3CCN(c4ccccc4F)CC3)sc2n1,/,39.1,.,.,.,/,.,114.5
CN(CC(=O)Nc1ccc(Cl)c(C(F)(F)F)c1)C(=O)CCNC(=O)c1ccco1,.,.,.,.,.,.,/,/
CCOC1=C/C(=C/c2c(N)n3nc(S(=O)(=O)CC)sc3nc2=O)C=CC1=O,.,21.8,.,.,.,.,112.3,.
Cc1ccc(NC(=O)C2(C)CCCN2C)cc1C (stereo unspecified),/,/,/,/,/,.,/,/
Cc1cc(NS(=O)(=O)c2ccc(NC(=O)C(c3ccccc3)c3ccccc3)cc2)no1,.,.,.,.,.,.,/,/
CC(=O)c1ccc(NCC(=O)N2CCN(c3ccccc3)CC2)cc1,.,21.1,.,.,.,.,.,.
Cc1cc2nc(/C(C#N)=C\c3ccc(-c4ccccc4C(=O)O)o3)[nH]c2cc1C,.,30.9,.,.,.,.,133.7,.
NC(N)=N/N=C/c1ccc(Cl)cc1Cl,.,23.0,.,.,.,.,.,24.9
